The values that follow come from ChEMBL document CHEMBL3227921, “Synthetic antagonists of in vivo responses by the rat uterus to oxytocin” (J Med Chem, 1979).

The structures appear in SMILES notation. The source made the active and inactive calls. The rule behind the calls is not given here. Numbered stars: 1 amine (or outer) side, 2 acyl side, 3 side chain; on linkers, the order of the positions; unused ones are H or OH. Bridge positions count the residues as written; N and C are the ends. Square brackets hold non-standard residues; d marks the D form. Peptide text beside a SMILES is read from it. * marks the point of attachment. X1 = O=C(CC1(S[*:2])CCCCC1)[*:1]; X3 = CCC(CC)(CC(=O)[*:1])S[*:2]; X2 = CC(C)(CC(=O)[*:1])S[*:2]; X4 = NC(=O)NC(=O)CN*; Mpa = O=C(O)CCS

What is called pA2 is the negative logarithm of the molar antagonist concentration that doubles the agonist concentration needed for the same response. A high value points to higher antagonist potency.

Assay [1] deals with T1, Oxytocin receptor (Rattus norvegicus, UniProt P70536).
T1 sequence (P70536 whole entry): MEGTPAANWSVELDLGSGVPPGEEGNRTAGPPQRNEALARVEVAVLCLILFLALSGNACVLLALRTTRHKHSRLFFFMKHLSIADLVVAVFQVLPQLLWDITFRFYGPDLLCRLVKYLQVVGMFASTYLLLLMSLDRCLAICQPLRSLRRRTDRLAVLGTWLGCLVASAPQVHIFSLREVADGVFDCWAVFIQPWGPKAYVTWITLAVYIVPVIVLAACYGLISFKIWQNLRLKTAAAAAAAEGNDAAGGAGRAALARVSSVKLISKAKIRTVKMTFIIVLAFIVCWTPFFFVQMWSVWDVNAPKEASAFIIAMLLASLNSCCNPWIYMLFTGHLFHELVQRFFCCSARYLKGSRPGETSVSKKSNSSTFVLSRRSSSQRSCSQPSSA
Nature of the assay: Antagonist activity at oxytocin receptor in rat uterus pretreated with diethylstilbestrol compound treated 1 min prior to oxytocin addition. The format is tissue-based. As to conditions: read-out: pA2 (converted). The essentials:
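Isolated uterine horns from diethylstilbestrol-pretreated rats suspended in Munsick's solution without Mg2+. Isometric contractions recorded. Antagonist added to bath 1 min before agonist. pA2 calculated by Schild's method: negative log of the molar antagonist concentration that reduces the response to 2x units of agonist to the response to x units without antagonist. Mean ± SE over assay groups.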

For assay [2], the target named is T1, Oxytocin receptor. Briefly: Antagonist activity at oxytocin receptor in rat uterus pretreated with diethylstilbestrol compound treated 1 min prior to oxytocin addition in presence of 0.5 mM Mg2+. Type of assay: tissue-based. As to conditions: read-out: pA2 (converted). The essentials:
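Uterine horns from rats pretreated with diethylstilbestrol, bathed in Munsick's solution containing 0.5 mM Mg2+. Isometric contractions recorded, with antagonist added 1 min ahead of agonist. Schild pA2 taken as negative log molar antagonist concentration reducing the 2x-agonist response to the x-unit response without antagonist. Mean ± SE, number of assay groups given.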

Assay [3] relates to Rattus norvegicus. Nature of the assay: Antioxytocic activity in iv dosed rat uterus pretreated with diethylstilbestrol compound treated 1 min prior to oxytocin injection. Type of assay: functional, organism-based. As to conditions: for Kb: read-out: pA2 (converted). The essentials:
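Anesthetized diethylstilbestrol-pretreated rats, modified Bisset uterus assay. Antagonist given intravenously 1 min before agonist. Read-out was integrated intrauterine pressure over 10 min after agonist injection. In vivo "pA2" estimated by the Dyckes et al. method; pA2 6.00 corresponds to 67 nmol/kg i.v. and 7.00 to 6.7 nmol/kg. Mean ± SE over assay groups.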

Assay [4] can be described thus: (§1) Antagonist activity at rat vasopressin receptor. The essentials:
(§2)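 Anesthetized rats, vasopressor responses recorded per Dekanski. Antagonist injected 1 min before agonist. In vivo "pA2" estimated by the method of Dyckes et al., which assumes a volume of distribution for the injected antagonist. Mean ± SE over assay groups.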

For assay [5], the target named is T2, Oxytocin receptor (Rattus norvegicus) (UniProt P70536).
T2 sequence (whole entry): T1 sequence (P70536 whole entry)
Nature of the assay: Partial agonist activity at oxytocin receptor in rat uterus pretreated with diethylstilbestrol compound treated 1 min prior to oxytocin addition in presence of 0.5 mM Mg2+.

For assay [6], the species on record is Rattus norvegicus. The description is as §1. The essentials:
as §2

As to `COc1ccc(C[C@@H]2NC(=O)CC(C)(C)SSC[C@@H](C(=O)N3CCC[C@H]3C(=O)N[C@@H](CCCN=C(N)N)C(=O)NCC(N)=O)NC(=O)[C@H](CC(N)=O)NC(=O)[C@H](CCC(N)=O)NC(=O)[C@H](Cc3ccccc3)NC2=O)cc1` (Y(Me)FQNCPRG-NH2; linker N-5 via X2), the Kb in assay [1] was 24.5 nM.
In the case of `CC[C@H](C)[C@@H]1NC(=O)[C@H](Cc2ccc(OC)cc2)NC(=O)CC(C)(C)SSC[C@@H](C(=O)N2CCC[C@H]2C(=O)N[C@@H](CC(C)C)C(=O)NCC(N)=O)NC(=O)[C@H](CC(N)=O)NC(=O)[C@H](CCC(N)=O)NC1=O` (Y(Me)IQNCPLG-NH2; linker N-5 via X2), the Kb is 17.4 nM in assay [1], 15.8 nM in assay [2] and 138 nM in assay [3]. In addition, in assay [4], the pA2 is 7.59.
`CC[C@H](C)[C@@H]1NC(=O)[C@H](Cc2ccc(OC)cc2)NC(=O)CC(C)(C)SSC[C@@H](C(=O)N2CCC[C@H]2C(=O)N[C@@H](CC(C)C)C(=O)NCC(N)=O)NC(=O)[C@H](CC(N)=O)NC(=O)[C@H]([C@@H](C)O)NC1=O` (Y(Me)ITNCPLG-NH2; linker N-5 via X2): the Kb in assay [1] was 22.9 nM; in assay [2] it was 16.2 nM; in assay [3], 145 nM. The pA2 in assay [4] amounted to 7.32.
Turning to `CC[C@H](C)[C@@H]1NC(=O)[C@H](Cc2ccc(O)cc2)NC(=O)CC2(CCCCC2)SSC[C@@H](C(=O)N2CCC[C@H]2C(=O)N[C@@H](CC(C)C)C(=O)NCC(N)=O)NC(=O)[C@H](CC(N)=O)NC(=O)[C@H](CCC(N)=O)NC1=O` (YIQNCPLG-NH2; linker N-5 via X1), the Kb was 24.5 nM in assay [1], 70.8 nM in assay [2] and 224 nM in assay [3].
Turning to `CC[C@H](C)[C@@H]1NC(=O)[C@H](Cc2ccc(O)cc2)NC(=O)CC(C)(C)SSC[C@@H](C(=O)N2CCC[C@H]2C(=O)N[C@@H](CC(C)C)C(=O)NCC(N)=O)NC(=O)[C@H](CC(N)=O)NC(=O)[C@H](CCC(N)=O)NC1=O` (YIQNCPLG-NH2; linker N-5 via X2), the Kb in assay [2] is 2340 nM. Moreover, the result in assay [5] was Active.
On to `CC[C@H](C)[C@@H]1NC(=O)[C@H](Cc2ccc(O)cc2)NC(=O)CC(CC)(CC)SSC[C@@H](C(=O)N2CCC[C@H]2C(=O)N[C@@H](CC(C)C)C(=O)NCC(N)=O)NC(=O)[C@H](CC(N)=O)NC(=O)[C@H](CCC(N)=O)NC1=O` (YIQNCPLG-NH2; linker N-5 via X3), for which the Kb in assay [1] is 28.2 nM; in assay [2], 151 nM; in assay [3], 631 nM. Besides, the pA2 in assay [4] came to 6.83.
In the same order, the values of `CC[C@H](C)[C@@H]1NC(=O)[C@H](Cc2ccc(O)cc2)NC(=O)CC2(CCCCC2)SSC[C@@H](C(=O)N2CCC[C@H]2C(=O)N[C@@H](CC(C)C)C(=O)NCC(N)=O)NC(=O)[C@H](CC(N)=O)NC(=O)[C@H]([C@@H](C)O)NC1=O` (YITNCPLG-NH2; linker N-5 via X1) are 12.3 nM, 15.5 nM, 115 nM and 5.86.
Regarding `CC[C@H](C)[C@@H]1NC(=O)[C@H](Cc2ccc(O)cc2)NC(=O)CC(C)(C)SSC[C@@H](C(=O)N2CCC[C@H]2C(=O)N[C@@H](CC(C)C)C(=O)NCC(N)=O)NC(=O)[C@H](CC(N)=O)NC(=O)[C@H]([C@@H](C)O)NC1=O` (YITNCPLG-NH2; linker N-5 via X2), the values for the Kb in assay [1], in assay [2] and in assay [3] were 30.2 nM, 589 nM and 490 nM, respectively. For the same molecule, in assay [5], the outcome was Active. Moreover, the pA2 in assay [4] came out at 6.67.
On to `CC[C@H](C)[C@@H]1NC(=O)[C@H](Cc2ccc(O)cc2)NC(=O)CC(CC)(CC)SSC[C@@H](C(=O)N2CCC[C@H]2C(=O)N[C@@H](CC(C)C)C(=O)NCC(N)=O)NC(=O)[C@H](CC(N)=O)NC(=O)[C@H]([C@@H](C)O)NC1=O` (YITNCPLG-NH2; linker N-5 via X3), for which the Kb in assay [1] was 19.1 nM; in assay [2] it was 43.7 nM; in assay [3], 339 nM. Besides, the pA2 in assay [4] is reported as 6.3.
For the molecule `CC[C@H](C)[C@@H]1NC(=O)[C@H](Cc2ccc(OC)cc2)NC(=O)CCSSC[C@@H](C(=O)N2CCC[C@H]2C(=O)N[C@@H](CC(C)C)C(=O)NCC(=O)NC(N)=O)NC(=O)[C@H](CC(N)=O)NC(=O)[C@H](CCC(N)=O)NC1=O` ([Mpa]Y(Me)IQNCPL-X4; disulfide 1-6), the Kb in assay [1] was 126 nM; in assay [2], 245 nM. The outcome in assay [3] and in assay [6] was Active.
